For 1 compound, Radiolabel recovery results are on record in ChEMBL document CHEMBL3525963, “Tissue distribution and elimination of [14C]apixaban in rats” (Drug Metab Dispos, 2011).

Common to all, as to format: ADME, organism-based
Holding throughout (set-up): dose 5 mg/kg, dosed compound name [14C]-apixaban, route oral
Common to all, as to settings: in vivo

The test system of series [1] is Blood. In words: Biodistribution in male Sprague-Dawley rat blood at 5 mg/kg, po administered as single dose measured after 0.5 hrs. Put shortly: (§1)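 [¹⁴C]Apixaban given by oral gavage at 5 mg/kg (100 μCi/kg) in 0.5% Tween 80 in Labrafil (1.0 mg/mL dosing solution) to rats fasted overnight through 4 h post-dose. One rat per time point; carcass frozen in hexane/dry ice. Quantitative whole-body autoradiography used 40 µm sagittal sections and a phosphor imaging plate calibrated with [¹⁴C]glucose standards (0.001–6.5 μCi/g). Read-out in µg eq apixaban/g; LLOQ 0.037 μg eq/g.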

For series [2], the system named is Blood. Put plainly: Biodistribution in male Sprague-Dawley rat blood at 5 mg/kg, po administered as single dose measured after 1 hr. In short, it runs like this: as §1
The test system of series [3] is Muscle tissue. In words: Biodistribution in female Sprague-Dawley rat muscle at 5 mg/kg, po administered as single dose measured after 4 hrs. In short, it runs like this:
as §1

Series [4] relates to Muscle tissue. Put plainly: Biodistribution in female Sprague-Dawley rat muscle at 5 mg/kg, po administered as single dose measured after 0.5 hrs. Put shortly:
as §1

The subject of a further series is Lung. Put plainly: Biodistribution in male Sprague-Dawley rat lung at 5 mg/kg, po administered as single dose measured after 72 hrs. Put shortly:
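Fasted male SD rats (225-252 g) each received one oral gavage dose of [14C]apixaban, 5 mg/kg (100 μCi/kg), in 0.5% Tween 80/Labrafil vehicle. One rat was killed per time point, from 0.5 to 168 h. Frozen carcasses were cut into 40 µm sagittal whole-body sections and read by QWBA phosphor imaging against [14C]glucose calibrants. Results are in µg apixaban eq/g; BLQ <0.037 µg eq/g.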

A further series relates to Thymus. Put plainly: Biodistribution in pregnant Sprague-Dawley rat thymus at 5 mg/kg, po administered as single dose measured after 8 hrs.
The subject of the next series is Harderian gland. In words: Biodistribution in pregnant Sprague-Dawley rat harderian gland at 5 mg/kg, po administered as single dose measured after 24 hrs. Put shortly:
(§2)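 Fasted pregnant SD rats (n=6, 270-319 g) each received one oral gavage dose of [14C]apixaban, 5 mg/kg (100 μCi/kg), in 0.5% Tween 80/Labrafil. One rat was killed at each of 0.5, 1, 4, 8, 24 and 48 h. Carcasses were frozen in hexane/dry ice, cut into 40 µm sagittal sections, exposed to phosphor plates and quantified against [14C]glucose standards as µg eq/g. LLOQ was 0.037 µg eq/g.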

Series [5] relates to Liver. In words: Biodistribution in female Sprague-Dawley rat liver at 5 mg/kg, po administered as single dose measured after 0.5 hrs. Put shortly: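 Quantitative whole-body autoradiography was run after a single 5 mg/kg (100 μCi/kg) oral gavage to fasted female or pregnant SD rats, one rat per time point. Carcasses were frozen in hexane/dry ice, and 40 µm sagittal sections were dried at −20°C for at least 48 h. Sections were exposed to a phosphor plate alongside [14C]glucose standards (0.001–6.5 µCi/g). Results are µg eq/g, with LLOQ 0.037 µg eq/g.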

The test system of series [6] is Liver. In words: Biodistribution in pregnant Sprague-Dawley rat liver at 5 mg/kg, po administered as single dose measured after 48 hrs. Put shortly:
as §2

Series [7] relates to Rattus norvegicus. Put plainly: Biodistribution in female Sprague-Dawley rat kidney cortex at 5 mg/kg, po administered as single dose measured after 4 hrs. In short, it runs like this: (§3)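 [14C]apixaban (20 μCi/mL in dosing solution) in 0.5% Tween 80 in Labrafil given by oral gavage to fasted female rats, 206-213 g, at 100 μCi/kg. One rat per time point was euthanized and snap-frozen. Sagittal 40 µm whole-body sections were read by QWBA phosphor imaging against [14C]glucose standards. Results are in µg eq apixaban/g, with LLOQ 0.037 μg eq/g.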

The subject of series [8] is Rattus norvegicus. Put plainly: Biodistribution in female Sprague-Dawley rat pituitary gland at 5 mg/kg, po administered as single dose measured after 1 hr. Put shortly: as §3
Series [9] deals with Rattus norvegicus. In words: Biodistribution in female Sprague-Dawley rat bone marrow at 5 mg/kg, po administered as single dose measured after 1 hr. Put shortly: as §3

Molecules are shown by their SMILES.

Turning to `COc1ccc(-n2nc(C(N)=O)c3c2C(=O)N(c2ccc(N4CCCC[14C]4=O)cc2)CC3)cc1`, the Radiolabel recovery in the series on Blood [1] is recorded as 0.42 ugequiv/g; with Blood [2] it was 1.18 ugequiv/g; in the series with Muscle tissue [3], 0.29 ugequiv/g; in the series on Muscle tissue [4], 0.23 ugequiv/g; with Lung, “Not detected assumed BLQ”; with Thymus, 0.05 ugequiv/g. The Radiolabel recovery entry with Harderian gland is “Not detected assumed BLQ”; with Liver [5], 2.67 µgequiv/g; with Liver [6], “Not detected assumed BLQ”; in the series with Rattus norvegicus [7], 1.21 ugequiv/g; with Rattus norvegicus [8] it was 0.42 ugequiv/g; in the series on Rattus norvegicus [9], 0.41 ugequiv/g.
